High-throughput results from PubChem.
An excerpt weighted towards active compounds, which were near 3.6% of everything screened.
HSF1 activator = increases HSF-1 driven luciferase reporter signal | NIH3T3-HGL HSF-1 luciferase reporter, MG132, 8 h; 100% = twice DMSO control signal | 300,000 tested, 1.7% active | activation, % at 9 µM;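 active means mean replicate activation of at least 50% with a set share of replicates each reaching 50%; inconclusive means only one of those two conditions met; inactive means mean below 50% and too few replicates reaching it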;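 further: 0% = median of the neutral control wells and 100% = twice that signal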
Wnt bcat act = activators of Wnt/beta-catenin signaling | Wnt/beta-catenin reporter cell assay, activator, plate reader | activation, % at 9.35 µM | 300,000 tested, 1.2% active; in the data active means activation above about 30%, passing the limit was not always enough; inconclusive means no clear call, values can overlap the other calls;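 further: 0% = neutral control wells and 100% = positive control wells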
SR-BI HDL uptake = blocks mouse SR-BI lipid uptake from DiI-HDL | inhibition, % at 12.5 µM | 320,000 tested, 0.96% active | Q61009 | AID 488896 | ldlA[mSR-BI] CHO cells, DiI-HDL uptake fluorescence, 3 h;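 active means mean replicate inhibition of at least 70% and a set share of replicates each scoring 70 or more; inconclusive means meets just one of the two criteria; inactive means fails both criteria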;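 further: 0% = median of neutral control wells and 100% = median of positive control wells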
Target sequence (Q61009 whole entry, looked up): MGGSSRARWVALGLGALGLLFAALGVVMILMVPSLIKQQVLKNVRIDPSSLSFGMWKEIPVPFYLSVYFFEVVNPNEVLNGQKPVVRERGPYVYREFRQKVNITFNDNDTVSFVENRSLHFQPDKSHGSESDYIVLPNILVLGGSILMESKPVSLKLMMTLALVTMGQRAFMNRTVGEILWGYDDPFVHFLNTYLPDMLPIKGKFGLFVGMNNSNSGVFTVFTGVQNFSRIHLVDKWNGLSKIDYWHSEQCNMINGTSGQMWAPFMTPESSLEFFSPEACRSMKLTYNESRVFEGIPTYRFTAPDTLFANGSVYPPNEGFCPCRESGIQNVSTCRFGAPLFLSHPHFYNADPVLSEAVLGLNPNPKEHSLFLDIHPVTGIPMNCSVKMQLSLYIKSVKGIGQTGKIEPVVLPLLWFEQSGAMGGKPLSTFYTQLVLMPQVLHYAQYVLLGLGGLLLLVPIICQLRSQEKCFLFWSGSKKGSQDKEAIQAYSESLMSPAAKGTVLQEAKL
SR-BI uptake up = SR-BI HDL lipid transfer activation; CHO ldlA[mSR-BI] cells, DiI-HDL uptake fluorescence, 3 h; 100 = double the neutral-control signal; activation, % at 12.5 µM; 320,000 tested, 0.096% active; AID 504775;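 active means mean replicate activation of at least 60% and every replicate at or above 60%; inconclusive means mean or all-replicate condition met, but not both; inactive means mean below 60% and not all replicates reaching 60%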;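 further: 0% = median plate neutral-control signal and 100% = twice that signal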
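System: LDL receptor-deficient CHO ldlA cells overexpressing murine SR-BI | Timing: 3 h uptake period with compound, 37 °C | Medium: HEPES-buffered (25 mM, pH 7.4) F12 plus 0.5% BSA | Dosing: Single-point compound dose | Signal: Bottom-read fluorescence, 550/595 nm | Read-out: Retained DiI signal reflecting DiI-HDL uptake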
MITF act = increases MITF-driven TRPM1 promoter luciferase signal; 300,000 tested, 0.75% active; SK-MEL-5 TRPM1-promoter luciferase, 24 h; % of positive control, neutral wells = 0; activation, % at 12.5 µM;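 active means mean activation of at least 80% with every replicate also reaching 80%; inconclusive means mean reaches 80% but some replicate falls short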;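 further: 0% = neutral control wells and 100% = parthenolide positive control wells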
* marks the source's active call; other numbers are inactive results; ? = inconclusive; · = not tested or not shown.

SMILES	HSF1 activator	Wnt bcat act	SR-BI HDL uptake	SR-BI uptake up	MITF act
COc1ccc(C2CC(c3ccc(OC)c(OC)c3)=NN2S(C)(=O)=O)cc1 (configuration not stated)	29	45*	16	-16	87*
CC(C)CN(C(=O)Cn1c(C(F)(F)F)nc2ccccc21)c1c(N)n(Cc2ccccc2)c(=O)[nH]c1=O	·	-4	-17	17	4
COc1ccc(NS(=O)(=O)c2cccc(C(=O)N/N=C/c3c(F)c(F)c(F)c(F)c3F)c2)cc1	·	0	51	-51	-7
O=[N+]([O-])c1ccc(COc2ccc(CN3CCCC3)cc2)cc1	·	10	12	-12	100*
CC1(C)CC(=O)C=C(c2n[nH]nc2C2CCCCC2)C1	·	10	·	·	·
Nc1c(Cl)ncnc1N1CCCC1	1	0	-22	22	5
Cc1cccc(C(=O)Nc2sc3c(c2C#N)CCCCC3)c1	-5	·	·	·	89*
Cc1cccc(/C(N)=N/OC(=O)COc2ccccc2Cl)c1	·	·	-5	5	32
COc1cc(/C=C/C(=O)OCC(=O)N2CCN(S(=O)(=O)c3ccc(C)cc3C)CC2)ccc1OC(F)F	·	25	78*	-78	2
O=C(Nc1c(C(=O)c2ccccc2)oc2ccccc12)c1cc(-c2ccccc2O)n[nH]1	66*	-6	74*	-74	1
c1ccc(Nc2nc(-c3ccccc3)nc3ccccc23)cc1	35	-4	54	-54	5
c1ccc(N=Nc2ccc(C3=NCCO3)cc2)cc1	·	44*	·	·	·
CCOC(=O)c1c(-c2ccc(C)o2)csc1NC(=O)COC(=O)c1ccc(NC(N)=O)cc1	74*	·	18	-18	-12
COc1ccc2cc(C#N)c(SCC(=O)Nc3nonc3C)nc2c1	30	23	·	·	20
Cc1cn([C@H]2C[C@H](O)[C@@H](CNC(=O)[C@H](N)Cc3cn(COCc4ccccc4)cn3)O2)c(=O)[nH]c1=O	·	-1	·	·	·
c1ccc(-c2nc3c(ccc4ccccc43)[nH]2)nc1	58*	·	21	-21	17
COc1cc(CNC[C@H]2O[C@@H](n3ccc(N)nc3=O)[C@H](O)[C@@H]2O)ccc1OCc1ccc(C)cc1	·	9	·	·	·
CN(CC(=O)Nc1ccc(F)cc1)C(=O)CSc1nnc(Cc2ccccc2)o1	·	63*	11	-11	-12
Cc1nc(C)c(C(=O)Nc2ccc(Oc3ccccc3)cc2)o1	2	·	2	-2	-6
CCCCNC(=O)C1(C)CCCCCN1Cc1cccc2c(OC)cc(C(=O)OCC)cc12 (configuration not stated)	·	-3	·	·	·
O=C(Nc1ccc(Cl)cc1Cl)c1ccc2ncsc2c1	18	?	-1	1	112*
Cc1cc(-c2ccc3c(c2)COc2c4ccccc4nn2-3)on1	43	45*	-3	3	64
Cc1ccc(OCC(=O)Nc2sc3c(c2C#N)CCC3)cc1	36	12	-2	2	111*
COc1ccc(C(=O)Nc2cc(C)nn2-c2nc3ccccc3[nH]2)c(OC)c1	-14	1	75*	-75	-2
CCN1C(=O)/C(=C\c2ccc3c(c2)OCO3)C(C(=O)OC)=C1C	63*	-4	-9	9	·
SMILES	HSF1 activator	Wnt bcat act	SR-BI HDL uptake	SR-BI uptake up	MITF act
O=C1c2ccccc2C(=O)N1CCCCSc1nnnn1-c1ccccc1	53*	·	-9	9	-6
c1ccc(-c2ncnc3ccccc23)cc1	·	-2	1	-1	6
CCN(c1ccccc1)S(=O)(=O)c1ccc(Cl)c(NC(=O)COC(=O)c2ccc(Cl)c(N)c2)c1	-18	0	11	-11	-15
CC(C)c1cc(CNC(=O)CCc2nnc(CCCc3ccccc3)o2)on1	26	?	-13	13	52
O=C(N/N=C/c1ccc(-c2cccc([N+](=O)[O-])c2)o1)c1ccccc1O	58*	-2	23	-23	4
COc1cccc(NC(=S)Nc2ccc(F)cc2)c1	12	41*	·	·	-1
COc1ccc(-c2cc(-c3ccc(OC)cc3)[nH]n2)cc1	6	49*	36	-36	?
O=C(Nc1nnc([C@@H]2C[C@H](O)[C@@H](CO)O2)s1)c1cccc2ccccc12	·	-3	·	·	·
